# In ChEMBL document CHEMBL4118269 (J Med Chem, 2018):
# Tests used:
# [1] = target: Lanosterol 14-alpha demethylase (Aspergillus) (UniProt B8NUK6+Q9P8R0+G4WW85); experiment: Inhibition of Aspergillus fumigatus CYP51 assessed as reduction in [3-3H]eburicol 14alpha-demethylation at 0.75 uM preincubated for 60 secs followed by NADPH addition measured after 60 mins by RP-HPLC analysis relative to control
# Method in brief: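 E. coli-expressed, purified CYP51 (0.5 μM) with rat NADPH-P450 reductase (1.0 μM), 100 μM dilauroylphosphatidylcholine, isocitrate dehydrogenase/isocitrate NADPH regeneration, in 50 mM K phosphate pH 7.2 with 10% glycerol and 0.1% Triton X-100. [3-3H]eburicol 25 μM final, inhibitor 0.75 μM final (1.5:1:50 inhibitor:enzyme:substrate), 37 °C. Started with 100 μM NADPH, 60 min, EtOAc extraction, radio-HPLC. Percent inhibition, triplicate, mean ± SD.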
# Aspergillus fumigatus [2] = experiment: Antifungal activity against Aspergillus fumigatus MYA626 after 48 hrs by CLSI M38-A2 protocol based assay; type: functional; conditions: MYA626, 48 h, read-out: MIC100
# Aspergillus fumigatus [3] = experiment: Antifungal activity against Aspergillus fumigatus 1022 after 48 hrs by CLSI M38-A2 protocol based assay; type: functional; conditions: Aspergillus fumigatus, 1022, 48 h; read-out: MIC100
# [4] = target: T1, Lanosterol 14-alpha demethylase (Aspergillus, UniProt B8NUK6+G4WW85+Q9P8R0); experiment: Binding affinity to Aspergillus fumigatus CYP51 by spectral titration method; conditions: read-out: Kd(app)
# T1 sequence (B8NUK6 whole entry): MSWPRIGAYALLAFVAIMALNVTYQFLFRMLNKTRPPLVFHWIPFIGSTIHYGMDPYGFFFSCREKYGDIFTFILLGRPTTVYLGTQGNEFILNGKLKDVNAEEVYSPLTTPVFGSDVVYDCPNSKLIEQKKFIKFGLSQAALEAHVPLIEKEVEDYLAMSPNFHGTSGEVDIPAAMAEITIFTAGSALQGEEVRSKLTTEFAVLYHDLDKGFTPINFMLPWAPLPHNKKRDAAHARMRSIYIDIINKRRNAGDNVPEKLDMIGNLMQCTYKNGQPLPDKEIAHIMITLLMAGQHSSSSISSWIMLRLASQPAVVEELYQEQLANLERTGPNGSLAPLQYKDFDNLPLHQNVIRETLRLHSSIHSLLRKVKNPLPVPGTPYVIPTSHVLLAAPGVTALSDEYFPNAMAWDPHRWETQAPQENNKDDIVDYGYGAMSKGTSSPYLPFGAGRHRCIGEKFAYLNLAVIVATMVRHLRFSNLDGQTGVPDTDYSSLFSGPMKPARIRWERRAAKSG
# T1 sequence (Q9P8R0 whole entry): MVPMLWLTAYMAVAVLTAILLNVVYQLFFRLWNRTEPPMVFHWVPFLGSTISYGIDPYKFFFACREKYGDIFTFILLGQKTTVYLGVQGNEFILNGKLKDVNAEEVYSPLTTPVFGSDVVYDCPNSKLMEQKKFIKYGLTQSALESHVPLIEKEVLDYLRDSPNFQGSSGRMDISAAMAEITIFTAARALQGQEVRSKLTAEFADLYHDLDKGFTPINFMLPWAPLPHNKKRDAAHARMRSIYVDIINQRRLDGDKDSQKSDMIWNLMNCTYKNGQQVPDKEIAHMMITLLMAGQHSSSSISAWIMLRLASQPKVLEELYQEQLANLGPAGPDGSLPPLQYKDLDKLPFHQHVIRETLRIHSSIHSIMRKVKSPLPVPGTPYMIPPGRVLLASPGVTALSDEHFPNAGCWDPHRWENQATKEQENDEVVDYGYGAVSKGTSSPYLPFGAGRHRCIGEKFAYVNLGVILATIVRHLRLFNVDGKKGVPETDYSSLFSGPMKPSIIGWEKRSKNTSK
# T1 sequence (G4WW85 whole entry): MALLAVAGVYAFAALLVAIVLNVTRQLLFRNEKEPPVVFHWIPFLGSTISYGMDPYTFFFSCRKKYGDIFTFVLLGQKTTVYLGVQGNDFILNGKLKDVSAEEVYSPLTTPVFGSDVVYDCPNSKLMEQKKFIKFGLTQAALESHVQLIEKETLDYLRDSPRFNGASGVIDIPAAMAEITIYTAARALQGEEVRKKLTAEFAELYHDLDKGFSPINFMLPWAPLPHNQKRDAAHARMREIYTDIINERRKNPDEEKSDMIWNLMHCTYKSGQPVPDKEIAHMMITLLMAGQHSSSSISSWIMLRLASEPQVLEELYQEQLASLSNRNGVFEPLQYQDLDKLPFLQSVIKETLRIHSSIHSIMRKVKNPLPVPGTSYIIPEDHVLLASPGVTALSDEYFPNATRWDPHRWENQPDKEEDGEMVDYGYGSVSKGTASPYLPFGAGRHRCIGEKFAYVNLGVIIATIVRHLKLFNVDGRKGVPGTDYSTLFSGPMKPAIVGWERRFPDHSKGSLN
# Method in brief: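 Purified CYP51 at 0.5 μM in 5 cm path cuvettes, titrated from 0.2 mM DMSO stocks over 0.1–0.8 μM ligand. Type II red shift of the Soret band (417 to 424 nm) followed as ΔA (Amax−Amin) in difference spectra. Kd obtained by fitting to the quadratic tight-binding equation using total ligand and enzyme concentrations.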
# in vitro [5] = conditions: CD-1, mouse, liver microsomes
# [6] = Half life in Sprague-Dawley rat liver microsomes at 1 uM preincubated for 5 mins followed by NADPH addition measured up to 45 mins by LC-MS/MS analysis; type: ADME, microsome; conditions: 0.75 h
# Method in brief: (§1)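 Pooled liver microsomes (0.5 mg/mL; male CD-1 mouse, male Sprague Dawley rat, or mixed-gender human) with 1 μM compound in 100 mM potassium phosphate pH 7.4, 3 mM MgCl2, 37 °C with shaking. 5 min preincubation, then 1 mM NADPH. Aliquots at 0, 3, 7, 15, 25, 45 min quenched in cold CH3CN with carbamazepine internal standard, then LC/MS/MS. Triplicate; T1/2 = ln2/k from the slope of ln % remaining versus time.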
# in vitro [7] = conditions: Sprague-Dawley, rat, liver microsomes
# in vitro [8] = conditions: human, liver microsomes
# in vitro [9] = conditions: Sprague-Dawley, rat, liver microsomes; remark: listed apart in the source
# [10] = Half life in CD-1 mouse liver microsomes at 1 uM preincubated for 5 mins followed by NADPH addition measured up to 45 mins by LC-MS/MS analysis; type: ADME, microsome; conditions: 0.75 h; method in brief: as §1
# Aspergillus fumigatus [11] = experiment: Antifungal activity against Aspergillus fumigatus 32820 after 48 hrs by CLSI M38-A2 protocol based assay; type: functional; conditions: Aspergillus fumigatus, 32820, 48 h; read-out: MIC100
# [12] = Lipophilicity, log P of the compound; type: physicochemical; conditions: octanol/water
# [13] = target: T2, Lanosterol 14-alpha demethylase (Candida albicans (strain SC5314 / ATCC MYA-2876) (Yeast), UniProt P10613); experiment: Inhibition of Candida albicans CYP51 assessed as reduction in [3-3H]lanosterol 14alpha-demethylation at 0.75 uM preincubated for 60 secs followed by NADPH addition measured after 60 mins by RP-HPLC analysis relative to control; conditions: 1 h
# T2 sequence (P10613 whole entry): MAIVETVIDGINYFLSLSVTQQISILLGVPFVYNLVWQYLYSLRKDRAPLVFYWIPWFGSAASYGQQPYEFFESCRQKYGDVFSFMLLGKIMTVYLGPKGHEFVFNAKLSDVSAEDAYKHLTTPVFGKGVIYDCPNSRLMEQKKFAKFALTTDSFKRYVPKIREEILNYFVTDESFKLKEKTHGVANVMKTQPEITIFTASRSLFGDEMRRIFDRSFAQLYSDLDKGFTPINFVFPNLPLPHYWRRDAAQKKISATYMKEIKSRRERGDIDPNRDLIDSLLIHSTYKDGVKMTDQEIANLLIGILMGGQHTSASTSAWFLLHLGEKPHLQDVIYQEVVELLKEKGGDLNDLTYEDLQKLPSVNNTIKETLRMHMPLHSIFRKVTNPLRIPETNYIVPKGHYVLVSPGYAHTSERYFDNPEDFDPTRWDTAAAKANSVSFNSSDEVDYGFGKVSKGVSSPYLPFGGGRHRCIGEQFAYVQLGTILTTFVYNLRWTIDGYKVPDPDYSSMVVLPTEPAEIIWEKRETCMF
# Method in brief: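 C. albicans CYP51 expressed in E. coli and purified, 0.5 μM, with 1.0 μM rat NADPH-P450 reductase, dilauroylphosphatidylcholine and isocitrate dehydrogenase/isocitrate regeneration in 50 mM potassium phosphate pH 7.2, 10% glycerol, 0.1% Triton X-100. Substrate 25 μM final; inhibitor:enzyme:substrate 1.5:1:50. 37 °C, started with 100 μM NADPH. Sterols extracted with EtOAc, radio-HPLC. Triplicate, mean ± SD.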
# [14] = Half life in human liver microsomes at 1 uM preincubated for 5 mins followed by NADPH addition measured up to 45 mins by LC-MS/MS analysis; type: ADME, microsome; conditions: 0.75 h; method in brief: as §1
# in vitro [15] = conditions: CD-1, mouse, liver microsomes; remark: listed apart in the source
# in vitro [16] = conditions: human, liver microsomes; remark: listed apart in the source
# [17] = target: T2, Lanosterol 14-alpha demethylase; experiment: Binding affinity to Candida albicans CYP51 by spectral titration method; conditions: read-out: Kd(app)
# Method in brief: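 Purified CYP51 at 0.5 μM in 5 cm path cuvettes, titrated from 0.2 mM DMSO stocks over 0.1–0.8 μM ligand. Kd obtained by fitting to the quadratic tight-binding equation using total ligand and enzyme concentrations.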
# [18] = target: T2, Lanosterol 14-alpha demethylase; experiment: Potency index, ratio of VNI Kd(app) to compound Kd(app) for Candida albicans CYP51
# Aspergillus fumigatus [19] = experiment: Antifungal activity against Aspergillus fumigatus after 48 hrs
compound,measurement,setting,value
O=C(N[C@@H](Cn1ccnc1)c1ccc(Cl)cc1Cl)c1ccc(-c2nnc(-c3ccc(C(F)(F)F)c(F)c3)o2)cc1,inhibition,[1],65%
same,MIC,Aspergillus fumigatus [2],0.39 µg/mL
same,MIC,Aspergillus fumigatus [3],0.19 µg/mL
same,Kd,[4],55 nM
same,"CLint scaled at 0.75 h, 1 µM",in vitro [5],60 mL/min/kg
same,t1/2,[6],1.28 h
same,"CLint scaled at 0.75 h, 1 µM",in vitro [7],36 mL/min/kg
same,"CLhep predicted at 0.75 h, 1 µM",in vitro [8],4.07 mL/min/kg
same,"CLhep predicted at 0.75 h, 1 µM",in vitro [9],24 mL/min/kg
same,t1/2,[10],1.53 h
same,MIC,Aspergillus fumigatus [11],0.09 µg/mL
same,logP,[12],5.65
same,inhibition at 0.75 µM,[13],89%
same,t1/2,[14],3.43 h
same,"CLhep predicted at 0.75 h, 1 µM",in vitro [15],36 mL/min/kg
same,"CLint scaled at 0.75 h, 1 µM",in vitro [16],6.06 mL/min/kg
O=C(N[C@@H](Cn1ccnc1)c1ccc(Cl)cc1Cl)c1ccc(-c2nnc(-c3ccc(OCC(F)(F)F)cc3F)o2)cc1,inhibition,[1],82%
same,MIC,Aspergillus fumigatus [2],0.39 µg/mL
same,MIC,Aspergillus fumigatus [3],0.19 µg/mL
same,Kd,[4],20 nM
same,"CLint scaled at 0.75 h, 1 µM",in vitro [5],88 mL/min/kg
same,"CLint scaled at 0.75 h, 1 µM",in vitro [7],64 mL/min/kg
same,"CLhep predicted at 0.75 h, 1 µM",in vitro [8],9.24 mL/min/kg
same,"CLhep predicted at 0.75 h, 1 µM",in vitro [9],34 mL/min/kg
same,t1/2,[10],1.03 h
same,MIC,Aspergillus fumigatus [11],0.06 µg/mL
same,logP,[12],5.58
same,inhibition at 0.75 µM,[13],94%
same,t1/2,[14],1.27 h
same,"CLhep predicted at 0.75 h, 1 µM",in vitro [15],44 mL/min/kg
same,"CLint scaled at 0.75 h, 1 µM",in vitro [16],16.5 mL/min/kg
O=C(N[C@@H](Cn1ccnc1)c1ccc(Cl)cc1Cl)c1ccc(-c2nnc(-c3ccc(F)c(F)c3)o2)cc1,inhibition,[1],58%
same,MIC,Aspergillus fumigatus [2],0.78 µg/mL
same,MIC,Aspergillus fumigatus [3],0.29 µg/mL
same,Kd,[4],57 nM
same,"CLint scaled at 0.75 h, 1 µM",in vitro [5],55 mL/min/kg
same,t1/2,[6],1.52 h
same,"CLint scaled at 0.75 h, 1 µM",in vitro [7],31 mL/min/kg
same,"CLhep predicted at 0.75 h, 1 µM",in vitro [8],5.54 mL/min/kg
same,"CLhep predicted at 0.75 h, 1 µM",in vitro [9],21 mL/min/kg
same,t1/2,[10],1.63 h
same,MIC,Aspergillus fumigatus [11],0.08 µg/mL
same,logP,[12],4.88
same,t1/2,[14],2.77 h
same,"CLhep predicted at 0.75 h, 1 µM",in vitro [15],34 mL/min/kg
same,"CLint scaled at 0.75 h, 1 µM",in vitro [16],7.53 mL/min/kg
CC[C@@H]([C@H](C)O)n1ncn(-c2ccc(N3CCN(c4ccc(OC[C@@H]5CO[C@@](Cn6cncn6)(c6ccc(F)cc6F)C5)cc4)CC3)cc2)c1=O [POSACONAZOLE],inhibition,[1],93%
same,Kd,[4],131 nM
same,Kd,[17],81 nM
same,Ratio,[18],3.5
same,inhibition at 0.75 µM,[13],98%
O=C(N[C@@H](Cn1ccnc1)c1ccc(Cl)cc1Cl)c1ccc(-c2nnc(-c3cc(F)cc(-c4ncncc4F)c3)o2)cc1,inhibition,[1],57%
same,MIC,Aspergillus fumigatus [2],0.78 µg/mL
same,MIC,Aspergillus fumigatus [3],0.48 µg/mL
same,Kd,[4],132 nM
same,"CLint scaled at 0.75 h, 1 µM",in vitro [5],104 mL/min/kg
same,"CLint scaled at 0.75 h, 1 µM",in vitro [7],27 mL/min/kg
same,"CLhep predicted at 0.75 h, 1 µM",in vitro [8],8.37 mL/min/kg
same,"CLhep predicted at 0.75 h, 1 µM",in vitro [9],19.5 mL/min/kg
same,t1/2,[10],0.867 h
same,MIC,Aspergillus fumigatus [11],0.19 µg/mL
same,logP,[12],5.05
same,inhibition at 0.75 µM,[13],92%
same,t1/2,[14],1.4 h
same,"CLhep predicted at 0.75 h, 1 µM",in vitro [15],48.3 mL/min/kg
same,"CLint scaled at 0.75 h, 1 µM",in vitro [16],14.9 mL/min/kg
C[C@@H](c1ncncc1F)[C@](O)(Cn1cncn1)c1ccc(F)cc1F [VORICONAZOLE],Kd,[4],56 nM
same,MIC,Aspergillus fumigatus [19],0.7 µg/mL
O=C(N[C@@H](Cn1ccnc1)c1ccc(Cl)cc1Cl)c1ccc(-c2nnc(-c3ccccc3)o2)cc1,inhibition,[1],24%
same,MIC,Aspergillus fumigatus [3],0.48 µg/mL
same,Kd,[4],203 nM
same,"CLint scaled at 0.75 h, 1 µM",in vitro [5],87 mL/min/kg
same,t1/2,[6],1.77 h
same,"CLint scaled at 0.75 h, 1 µM",in vitro [7],26.4 mL/min/kg
same,"CLhep predicted at 0.75 h, 1 µM",in vitro [8],5.95 mL/min/kg
same,"CLhep predicted at 0.75 h, 1 µM",in vitro [9],19.2 mL/min/kg
same,MIC,Aspergillus fumigatus [19],0.5 µg/mL
same,t1/2,[10],1.03 h
same,MIC,Aspergillus fumigatus [11],0.08 µg/mL
same,logP,[12],4.57
same,inhibition at 0.75 µM,[13],20%
same,t1/2,[14],2.5 h
same,"CLhep predicted at 0.75 h, 1 µM",in vitro [15],44 mL/min/kg
same,"CLint scaled at 0.75 h, 1 µM",in vitro [16],8.31 mL/min/kg
